HTRA1 inh: HTRA1 (human) protease inhibition; inhibition, % at 5.96 µM; 340,000 tested, 0.5% active; recombinant HTRA1, FP-rhodamine activity-based probe, fluorescence polarization; in the data active means inhibition above about 36%
PRMT1 FP inh: PRMT1 (human) inhibition, primary screen | Q99873 | recombinant PRMT1, activity-based probe fluorescence polarization | inhibition, % at 2.79 µM | 370,000 tested, 1.3% active | AID 652257;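 active means inhibition above about 21% made by adding two undisclosed values, limit read from the data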
Target sequence (Q99873 whole entry, looked up): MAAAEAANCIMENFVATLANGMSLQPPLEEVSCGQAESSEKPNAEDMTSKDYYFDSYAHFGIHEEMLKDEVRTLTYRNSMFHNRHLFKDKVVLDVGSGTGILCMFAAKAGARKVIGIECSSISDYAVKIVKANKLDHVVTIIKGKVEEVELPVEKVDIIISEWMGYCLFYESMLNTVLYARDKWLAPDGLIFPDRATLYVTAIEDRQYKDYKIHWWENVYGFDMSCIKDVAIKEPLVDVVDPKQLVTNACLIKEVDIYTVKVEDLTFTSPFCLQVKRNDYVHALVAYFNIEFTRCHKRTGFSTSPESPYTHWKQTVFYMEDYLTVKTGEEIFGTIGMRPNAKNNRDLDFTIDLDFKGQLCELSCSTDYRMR
SIAE inh: human SIAE inhibition, primary screen. inhibition, % at 9.66 µM. Q9HAT2. SIAE FP-Rh probe binding, fluorescence polarization. 370,000 tested, 0.69% active. AID 1053197;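 active means inhibition above a cutoff: mean of compounds within the control limits plus 3 SD of those, cut at about 17% in these data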
mABHD4 FP: ABHD4 (mouse) inhibition, primary FP screen; Q8VD66; purified mABHD4, FP-Rh probe fluorescence polarization; inhibition, % at 8.92 µM; 370,000 tested, 0.54% active; AID 720543;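 active means inhibition exceeding the mean over every tested compound plus 3 SD, cut at about 30% in these data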
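Assay system: wild-type mouse ABHD4 protein; compound: single nominal dose of 8.92 µM, 0.89% DMSO final; schedule: 45 min + 60 min at 25 °C; measured by: FP readout, ex 525 nm / em 598 nm; evaluation: % inhibition of FP-Rh probe binding versus controls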
TCR CD3 inh: blocks the human TCR-CD3 interaction | TAMRA-labeled TCR probe fluorescence, biochemical | inhibition, % at 9.4 µM | 360,000 tested, 0.37% active | AID 651800; in the data active means inhibition above about 19%;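 further: recombinant mutant TCR 2C K166C tagged with TAMRA read by polarization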
Large screens that a line does not name were inactive. Hits are enriched below; roughly 2.5% of the tested compounds scored in any of these assays.

CN(C)C(CNC(=O)c1ccc(C(F)(F)F)cc1)c1ccco1 (stereo not given)	none
Cc1ccc2c(c1C)NC(C(=O)O)C1CC=CC21 (stereo not given)	HTRA1 inh 51 (no result: PRMT1 FP inh, SIAE inh, mABHD4 FP, TCR CD3 inh)
O=C(CC(SCc1ccco1)c1ccc(O)cc1)c1cccs1 (stereo not given)	PRMT1 FP inh 22
Cc1ccc(NC(=O)CN(C)Cc2c(O)ccc3ccccc23)cc1	PRMT1 FP inh 21 (no result: HTRA1 inh)
Cn1c(N)c(C(=O)COC(=O)c2cc(-c3ccco3)nc3ccccc23)c(=O)n(C)c1=O	PRMT1 FP inh 22
O=C1CN(C(=O)CSc2nc3ccccc3n2CCc2ccccc2)c2ccccc2N1	none
Cc1ccc(NC(=O)NCc2ccccn2)cc1	none
CCN1CCN(C(=O)c2cc3sccc3n2CC(=O)c2ccccc2)CC1	SIAE inh 67
O=C(NC1CCCCC1)Oc1cc2oc(=O)sc2cc1Br	PRMT1 FP inh 82, mABHD4 FP 33
COc1ccc(Oc2coc3cc(OC(=O)c4cccs4)ccc3c2=O)cc1	HTRA1 inh 51
O=C1C2C3C=CC(CO)(O3)C2C(=O)N1c1ccccc1-c1ccccc1 (stereo not given)	none (no result: PRMT1 FP inh, SIAE inh, mABHD4 FP, TCR CD3 inh)
COc1ccc(OC)c(NC(=O)CSc2ccc(-c3ccco3)nn2)c1	none
Cc1cc(=O)oc2c3c(ccc12)OC/C3=N/N	TCR CD3 inh 22
COc1ccc(NC(=O)CSc2nnc(-c3ccccc3C)n2N)cc1OC	none
CCOC(=O)c1c(N2C(=O)CC(Sc3ccccc3C(=O)O)C2=O)sc(C)c1C (stereo not given)	PRMT1 FP inh 49
CC1CCCCC1NC(=O)CN1C(=O)CSc2cc(S(=O)(=O)N3CCCCCC3)ccc21 (stereo not given)	none
N#CCCCN1C(=O)C(=C(C#N)C#N)c2ccccc21	PRMT1 FP inh 24
COc1cccc(-c2nc3nc(C)cc(C)n3c2NC2CCCC2)c1	none (no result: HTRA1 inh)
COc1ccccc1OC(=O)CCc1nc2ccccc2s1	PRMT1 FP inh 22
Cn1cnnc1Sc1nc2ccccc2nc1NS(=O)(=O)c1ccccc1	none
O=C(O)COc1ccccc1/C=C1\SC(=S)N(/N=C/c2ccccc2O)C1=O	PRMT1 FP inh 23
COc1cccc(CCNC(=O)CCCC(=O)c2ccccc2)c1	none
CC(=O)N1CCN(c2cc(C)nc3nc(C)nn23)CC1	none (no result: HTRA1 inh, TCR CD3 inh)
Cc1ccc(C)c(S(=O)(=O)Nc2cc(SCC(=O)O)c(O)c3ccccc23)c1	HTRA1 inh 45 (no result: PRMT1 FP inh, SIAE inh, mABHD4 FP, TCR CD3 inh)
O=S(=O)(Nc1ccccc1)c1ccc(F)cc1	none
COc1ccccc1CNc1ncc(-c2ccc(F)cc2)n1C	none
O=C(O)COc1ccccc1/C=C1\SC(=S)N(NC(=O)c2ccccc2O)C1=O	none
Oc1cc2c(cc1O)[C@@H](c1ccccc1)CNCC2	PRMT1 FP inh 23
Nc1ccc(S(=O)(=O)c2cc(O)c3ccccc3c2O)cc1	PRMT1 FP inh 24, mABHD4 FP 48
CCc1ccc(NC(=O)C(C)OC(=O)Cn2[nH]c(=O)c3ccccc3c2=O)cc1 (stereo not given)	none
Cc1cc2c(SCC(=O)Nc3cccc(O)c3)ncnc2s1	PRMT1 FP inh 34
Cc1ccc(CC(=O)NNC(=O)c2ccncc2)cc1C	PRMT1 FP inh 24
CCOC(=O)C1=C(C)n2c(s/c(=C3\C(=O)Nc4ccccc43)c2=O)=NC1c1ccc(OC)cc1 (stereo not given)	PRMT1 FP inh 24
COc1ccc2c(c1)-c1nc(/N=C/c3c(O)ccc4ccccc34)sc1CC2	PRMT1 FP inh 21
O=C(O)c1cccc(-n2cccc2/C=C/[N+](=O)[O-])c1	PRMT1 FP inh 26
CC(=O)c1cccc(NC(=S)NC2CC2)c1	none
O=C(COc1ncnc2scc(-c3ccc(Cl)cc3)c12)NCc1ccco1	none
CCCC(=O)N(C1CC(C)C(C#N)(C#N)C1(C#N)C#N)N(C)C (stereo not given)	PRMT1 FP inh 22
Cc1c(Cl)cccc1NC(=S)N1CCc2ccccc2C1	none
Cc1cc(C)n(-c2ccc(C(=O)OCC(=O)Nc3ccccc3F)cc2)n1	none
NC(=O)c1ccc(NC(=O)CSC(=O)c2ccccc2)cc1	PRMT1 FP inh 36
CCOC(=O)C1CCN(S(=O)(=O)c2ccc(C)c(C(=O)NC3CCCCC3)c2)CC1	none
CC(=O)NS(=O)(=O)c1ccc(N=c2ssc3c2-c2ccc(C)cc2NC3(C)C)cc1	none
Cc1cccc(Oc2coc3cc(O)ccc3c2=O)c1	none
Cc1ccc(C(=O)C(C)OC(=O)Cn2cnc3c2c(=O)n(C)c(=O)n3C)cc1 (stereo not given)	none
CCN1CC=C2C(C#N)=C(N)C(C#N)(C#N)C(c3cc(Cl)ccc3Cl)C2C1 (stereo not given)	PRMT1 FP inh 25
CCCNC(=O)C(Cc1ccc(I)cc1)NC(=O)C1CC1 (stereo not given)	none
CCOc1cc(C2NC(=S)NC(C)=C2C(=O)Nc2ccccc2)ccc1O (stereo not given)	PRMT1 FP inh 22
CN1CCc2c(sc3c2C(=O)NC(c2ccccn2)N3)C1 (stereo not given)	PRMT1 FP inh 27
COc1ccc2c(c1)-c1nc(NC(=O)c3cccs3)sc1CC2	none
O=C(CN1CCN(c2ccc(O)cc2)CC1)Nc1ccc2c(c1)OCCO2	PRMT1 FP inh 24
CC(COc1ccc(C#N)cc1F)CN1CCC(C(O)(c2ccccc2)c2ccccc2)CC1 (stereo not given)	none (no result: HTRA1 inh, TCR CD3 inh)
N#CC1=C2SCN(Cc3ccco3)CN2C(=O)CC1c1cccc2ccccc12 (stereo not given)	PRMT1 FP inh 30
Cc1ccc(C)c(S(=O)(=O)N2CCC(c3nc4c(nnn4Cc4ccc5c(c4)OCCO5)c(=O)[nH]3)CC2)c1	none
CCN(CC)C(=O)CC[C@H]1CC[C@]2(CCCN(Cc3nccs3)C2)O1	none (no result: HTRA1 inh, TCR CD3 inh)
C#CCN(C)S(=O)(=O)c1ccc(N2CCCC2)cc1Br	none (no result: HTRA1 inh, TCR CD3 inh)
CCC(=O)Nc1cccc(NC(=O)c2cccc([N+](=O)[O-])c2)c1	none (no result: PRMT1 FP inh, SIAE inh, mABHD4 FP, TCR CD3 inh)
NC(N)=N/N=C/c1ccc(OCc2ccccc2)c(OCc2ccccc2)c1	SIAE inh 25
O=c1[nH]c2cc3c(cc2cc1CN(Cc1nnnn1CC1CCCO1)C1CCCCC1)OCO3 (stereo not given)	PRMT1 FP inh 23
CCCc1nc2ccccc2c(=O)n1CC(=O)c1ccc(F)cc1	none
O=C(c1ccco1)[C@@H]1[C@@H]2C(=O)N(c3ccc(Br)cc3)C(=O)[C@@H]2C2c3ccccc3C=CN21 (stereo not given in full)	PRMT1 FP inh 25
O=C(OCC(=O)N1CCN(c2ccccc2)CC1)c1ccc2ncsc2c1	PRMT1 FP inh 23
Cc1ccc(NC(=O)c2sc3nc(N4CCOCC4)c4c(c3c2N)CC(C)(C)OC4)cc1	PRMT1 FP inh 22
